Source: PubChem
Pf gamet viab: kills late stage P. falciparum gametocytes | P. falciparum stage V gametocytes, ATP luminescence, 24 h | inhibition, % at 10.9 µM | 0.065% of 150,000 active | AID 743093;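 active = inhibition above the mean plus 3 SD of compounds within the control limits, set per campaign, cut at about 38% in these data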;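 also: 0% = DMSO wells and 100% = medium only without gametocytes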
zVAD death inh: L929 zVAD cell death inhibition; L929 zVAD necroptosis rescue, ATP luminescence, 24 h; with zVAD 60 µM; viability rescue, % at 10 µM; 0.38% of 220,000 active; AID 1377;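 active = activation, scaled between plate controls, above about 75%, limit read from the data; inactive = activation under that limit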;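 also: 0% = zVAD with DMSO and 100% = DMSO alone without zVAD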
Wee1 stabilizer: human Wee1 degradation inhibition, primary screen. P30291. HeLa Luc-Wee1K328M stability, luciferase luminescence; 100% = proteasome inhibitor MG132 effect. reporter increase, % at 5 µM. 1.2% of 220,000 active. AID 1321;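 active = activation above the mean of all tested compounds plus 3 SD, set per screening run, cut at about 8.8% in these data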;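 also: cells exposed to compound for 20 h before luminescence read; 0% = DMSO alone and 100% = MG132 at 30 µM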
Mdm2 ligase inh: blocks human Mdm2 ubiquitin ligase activity; Q00987; cell-based MDM2 ubiquitination luciferase reporter, 2 h; 0 = plate control, 100 = twice control, blank-subtracted; signal enhancement, % at 5 µM; 0.11% of 210,000 active; AID 1230;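 active = signal enhancement of 30% or more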;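 also: luminescence tracks abundance of the self-degrading MDM2-luciferase fusion protein; higher signal means inhibition of MDM2 E3 ligase activity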
Target sequence (Q00987 whole entry, looked up, the tested form may be a part): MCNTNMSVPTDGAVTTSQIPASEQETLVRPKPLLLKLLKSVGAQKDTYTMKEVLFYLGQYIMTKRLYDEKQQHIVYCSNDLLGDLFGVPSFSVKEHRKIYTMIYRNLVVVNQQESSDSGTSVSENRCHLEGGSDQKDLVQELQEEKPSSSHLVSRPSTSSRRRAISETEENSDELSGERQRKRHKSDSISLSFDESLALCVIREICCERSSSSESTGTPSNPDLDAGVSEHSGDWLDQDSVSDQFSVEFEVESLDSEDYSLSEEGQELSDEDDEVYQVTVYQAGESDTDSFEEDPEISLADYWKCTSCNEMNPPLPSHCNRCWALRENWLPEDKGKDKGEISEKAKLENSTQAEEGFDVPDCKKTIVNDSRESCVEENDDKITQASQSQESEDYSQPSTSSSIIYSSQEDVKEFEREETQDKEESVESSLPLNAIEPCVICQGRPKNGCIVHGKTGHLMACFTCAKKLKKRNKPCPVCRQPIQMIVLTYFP
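Assay system: stable mammalian line carrying autodegrading MDM2–luciferase fusion reporter; Input: 2000 cells in each well; Compound dosing: single-point 5 µM; Schedule: 2 h compound exposure at 37 °C; Signal: SteadyLite luciferase luminescence after 15 min room-temperature reagent incubation; Evaluation: % luminescence enhancement versus blank-corrected plate control mean; Benchmarks: plate controls and plate blanks.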
TNF necrop inh: blocks TNF-alpha induced death of Jurkat FADD-/- cells | Jurkat FADD-/- TNF necroptosis rescue, ATP luminescence, 24 h; 0 = TNF only, 100 = no-TNF cells | activation (protection from cell death), % at 10 µM | 0.068% of 220,000 active | AID 463075;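 active = activation, meaning protection from cell death, of at least 50% relative to plate controls; inactive = activation below 50%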;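 also: necroptosis triggered by 40 ng/mL TNF-alpha added together with compound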
Starred values were filed as active, the others as inactive; · = no result given. Compounds with a hit are over-represented: about 1.6% of the library has one in this group of screens.

SMILES | Pf gamet viab | zVAD death inh | Wee1 stabilizer | Mdm2 ligase inh | TNF necrop inh
Cc1ccnc(NC(=O)CSc2cc(=O)n(C)c3ccccc23)c1 | · | 74 | 6 | -8 | 15
COC(C(=O)Nc1ccc(Br)cc1F)c1ccccc1 (centres undefined) | · | 1 | -2 | -3 | 91*
FC(F)(F)c1ccc(NC(=S)NC2CCCCC2)cc1 | -20 | 3 | 0 | -7 | 1
Cc1cc(C)n(Cc2ccc(C(=O)NCc3ccco3)o2)n1 | · | -1 | 3 | 1 | 0
S=C(c1ccc(-c2ccc(Cl)cc2Cl)o1)N1CCCCC1 | · | 0 | 10* | -3 | -3
COc1ccc(CNC(=O)C/C(C)=N/NC(=O)C(c2ccccc2)c2ccccc2)cc1 | · | 91* | -1 | -7 | 25
NC(=O)C1CCN(Cc2nc(-c3cccs3)no2)CC1 | 8 | 1 | -1 | -15 | 4
O=C(CSc1n[nH]c(=O)[nH]c1=O)c1ccc([N+](=O)[O-])cc1 | 0 | 0 | 12* | -11 | -2
COc1ccc2c(c1)C(=NO)c1cc(OC)ccc1-2 | · | 16 | -1 | -4 | 5
Cc1onc(-c2ccccc2)c1C(=O)N1CCCN(C(=O)c2c(-c3ccccc3)noc2C)CC1 | -24 | 0 | 0 | 8 | 0
CCOC(=O)CNC(=O)C1CCCc2c1[nH]c1ccc(Cl)cc21 (centres undefined) | · | 5 | 10* | 5 | 0
O=C1c2ccsc2SCCN1Cc1ccccc1 | · | 1 | -1 | -9 | 70*
CCOC(=O)c1ccc2nc(NC(C)=O)sc2c1 | 7 | 5 | 9.4* | -7 | 1
O=C(CSc1nccc(=O)[nH]1)NCc1ccc(Cl)cc1 | -1 | 0 | 9.3* | · | 1
COc1ccc(NC(=S)NC(C)C(c2ccccc2)N2CCOCC2)cc1 (centres undefined) | -6 | 0 | 0 | -4 | 0
O=C(CSCc1ccc(F)cc1)Nc1ccc(F)cc1 | 8 | 0 | -2 | -2 | 79*
Cc1nnsc1C(=O)NNc1ccc(Cl)cc1 | -9 | 1 | 0 | -2 | 11
CC(C)C(=O)Nc1ccc(NC(=O)c2ccco2)cn1 | · | 5 | 5 | -16 | 0
CC(=O)C1=C(O)C(=O)N(c2ccc(Br)cn2)C1c1ccc(Br)cc1 (centres undefined) | 8 | 0 | 10* | -6 | 1
CC1(C)NC(=O)N(CCOc2ccc([N+](=O)[O-])cc2)C1=O | · | 0 | 9.6* | -14 | 1
Cc1cc(C)cc(N(C(=O)CNS(=O)(=O)c2ccccc2)C(C(=O)NCc2ccccc2)c2ccc(C)o2)c1 (centres undefined) | -6 | 0 | 11* | -9 | 2
CCC(CC)C(=O)Nc1cccc(C(=O)Nc2nccs2)c1 | -26 | 67 | 0 | -4 | 3
CCN(CC)CC(=O)N1c2ccccc2CCc2ccc(NC(=O)c3cc(OC)c(OC)c(OC)c3)cc21 | 1 | -1 | 3 | -11 | -5
O=C(OCCN1CCCC1=O)c1cncc(Br)c1 | · | 0 | -1 | -16 | -1
COC(C(=O)Nc1cccc(F)c1)c1ccccc1 (centres undefined) | · | 23 | 0 | -10 | 79*
SMILES | Pf gamet viab | zVAD death inh | Wee1 stabilizer | Mdm2 ligase inh | TNF necrop inh
Cc1ccc(OCc2nnc(N)s2)cc1 | -9 | 2 | -4 | -3 | 1
O=C(Nc1cc(=O)[nH]c2ncnn12)c1ccccc1F | 4 | 1 | 9.4* | -7 | 1
O=C(CNC1CCCCCC1)Nc1ccccc1N1CCCCC1 | · | 1 | 8.9* | -7 | 1
COc1cc(OC)c(C2=NOC(C(=O)N3CCc4ccccc4C3)C2)cc1Cl (centres undefined) | · | 0 | 0 | -17 | -1
O=C(Nc1ccc(Cl)cc1)N1CCCN(Cc2ccc(F)cc2)C1 | · | 6 | -4 | -13 | -1
O=C(/C=C/c1ccc(F)cc1)Nc1nc2ccccc2[nH]1 | · | 2 | 10* | -25 | 1
CC(C)CC(NC(=O)OC(C)(C)C)c1cn([C@@H](CCCCNC(=O)OC(C)(C)C)C(=O)N2CCN(C(=O)OC(C)(C)C)CC2)nn1 (some centres undefined) | · | 1 | 10* | · | 1
CN1CCN(c2cc(=O)n(C3CCCCC3)c(=O)[nH]2)CC1 | · | -1 | 3 | -14 | 0
COc1ccc(N(C(C)C(=O)N2CCC(Cc3ccccc3)CC2)S(C)(=O)=O)cc1 (centres undefined) | 0 | 0 | -2 | -17 | -5
COCC(C)NC(=O)CCc1nnc(C2(c3ccc(Cl)cc3)CCC2)o1 (centres undefined) | -1 | -1 | 8.9* | -5 | -1
CCOc1ccccc1C(=O)Nc1cc(C(=O)NCCc2ccccc2)ccc1Cl | · | 0 | -1 | 12 | -1
CCCc1c(O)c2ccccc2n(-c2ccccc2)c1=O | 8 | 0 | 1 | -18 | -2
COC(C(=O)Nc1ccccc1F)c1ccccc1 (centres undefined) | -7 | 10 | -1 | -8 | 84*
NS(=O)(=O)c1ccc(N/C=C\C(=O)c2ccc(F)cc2)cc1 | -1 | 1 | 2 | -11 | -2
Cc1nn(C)cc1/C=N/NC(=O)c1ccco1 | -20 | 1 | 0 | -6 | 2
CCS(=O)(=O)N1Cc2ccccc2CC1C(=O)Nc1cccc(C)c1 (centres undefined) | -13 | 1 | 9.9* | -9 | 1
N#CC1=C(SCC(=O)c2ccccc2)NC2=C(C(=O)CCC2)C1c1ccco1 (centres undefined) | 0 | 0 | 9.8* | -3 | -15
COc1ccc(CCNC(=O)Cn2c([N+](=O)[O-])cnc2C)cc1OC | 17 | 4 | 11* | 0 | 0
N#Cc1nc(Cc2ccccc2)oc1NCCN1CCOCC1 | 2 | -1 | -1 | 32* | 0
CCCCCCC1C(C#N)=C(N)OC2=C1C(=O)CCC2 (centres undefined) | · | 1 | -2 | -3 | 0
Cc1[nH]c(=O)[nH]c(=O)c1NC(=O)c1ccc(OC(C)C)cc1 | · | 1 | -4 | -5 | -1
COc1ccccc1CNC(=O)Cn1nnc(-c2ccncc2)n1 | -35 | 86* | 0 | 4 | 1
c1ccc(CSc2ccc(-c3ccccn3)nn2)nc1 | -15 | 61 | 9.7* | -16 | 2
CC1(C)Cn2c(nc(=O)c3c2NCN(CCc2ccccc2)C3)S1 | · | 1 | 1 | -16 | 1
O=C(Nc1ncccc1Cl)c1ccc2c(c1)OCCO2 | -1 | 1 | -2 | -4 | -2
O=C(O)/C=C/C(=O)Nc1ccc2c(c1)C(=O)c1ccccc1C2=O | -13 | 0 | 9.9* | -8 | 0
Cc1ccc(CC2SC(=O)NC2=O)cc1Cl (centres undefined) | -4 | 84* | 2 | -13 | 20
Cc1ccc(N2C(=S)SC3CS(=O)(=O)CC32)cc1 (centres undefined) | 38* | 1 | 1 | 8 | 1
CC(=O)C1=C(O)C(=O)N(c2ccc(O)cc2)C1c1ccc([N+](=O)[O-])cc1 (centres undefined) | -11 | 1 | 9.3* | -9 | 0
